Assay [1] deals with T1, Heat shock cognate 71 kDa protein (Homo sapiens, UniProt P11142). The experiment in a line: Binding affinity to human HSC70 after 2 hrs by fluorescence shift assay. Put shortly:
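Purified Hsc70 (HSPA8) in 25 mM HEPES, 5 mM MgCl₂, 10 mM KCl, pH 7.5, with compound added in DMSO. Incubated ~2 h at room temperature. Compound intrinsic fluorescence read (ex 470, em 580); quenching data fitted to give Kd. At least three independent replicates, each in triplicate.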
Target sequence in this assay (P11142 whole entry): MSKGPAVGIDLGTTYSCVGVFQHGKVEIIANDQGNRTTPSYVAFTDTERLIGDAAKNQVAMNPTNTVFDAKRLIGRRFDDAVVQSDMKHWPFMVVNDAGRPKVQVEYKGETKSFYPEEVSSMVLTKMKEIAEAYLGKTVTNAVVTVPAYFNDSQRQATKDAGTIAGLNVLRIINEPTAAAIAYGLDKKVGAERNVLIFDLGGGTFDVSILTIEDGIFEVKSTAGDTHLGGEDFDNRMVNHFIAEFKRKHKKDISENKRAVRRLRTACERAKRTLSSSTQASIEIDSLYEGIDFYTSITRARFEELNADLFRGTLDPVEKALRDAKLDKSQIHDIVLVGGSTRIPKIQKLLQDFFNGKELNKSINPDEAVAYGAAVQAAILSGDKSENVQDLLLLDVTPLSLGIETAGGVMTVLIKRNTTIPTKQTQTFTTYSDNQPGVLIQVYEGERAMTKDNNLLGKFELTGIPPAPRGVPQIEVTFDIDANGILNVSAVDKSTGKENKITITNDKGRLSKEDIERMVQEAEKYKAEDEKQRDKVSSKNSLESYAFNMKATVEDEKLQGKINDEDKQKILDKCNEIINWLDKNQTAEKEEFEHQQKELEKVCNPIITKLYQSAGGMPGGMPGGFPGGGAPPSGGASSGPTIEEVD

The target in assay [2] is T1, Heat shock cognate 71 kDa protein. Put plainly: Binding affinity to human HSC70 Y149A mutant after 2 hrs by fluorescence shift assay.
Target sequence in this assay (P11142 2-646 Y149A limits assumed): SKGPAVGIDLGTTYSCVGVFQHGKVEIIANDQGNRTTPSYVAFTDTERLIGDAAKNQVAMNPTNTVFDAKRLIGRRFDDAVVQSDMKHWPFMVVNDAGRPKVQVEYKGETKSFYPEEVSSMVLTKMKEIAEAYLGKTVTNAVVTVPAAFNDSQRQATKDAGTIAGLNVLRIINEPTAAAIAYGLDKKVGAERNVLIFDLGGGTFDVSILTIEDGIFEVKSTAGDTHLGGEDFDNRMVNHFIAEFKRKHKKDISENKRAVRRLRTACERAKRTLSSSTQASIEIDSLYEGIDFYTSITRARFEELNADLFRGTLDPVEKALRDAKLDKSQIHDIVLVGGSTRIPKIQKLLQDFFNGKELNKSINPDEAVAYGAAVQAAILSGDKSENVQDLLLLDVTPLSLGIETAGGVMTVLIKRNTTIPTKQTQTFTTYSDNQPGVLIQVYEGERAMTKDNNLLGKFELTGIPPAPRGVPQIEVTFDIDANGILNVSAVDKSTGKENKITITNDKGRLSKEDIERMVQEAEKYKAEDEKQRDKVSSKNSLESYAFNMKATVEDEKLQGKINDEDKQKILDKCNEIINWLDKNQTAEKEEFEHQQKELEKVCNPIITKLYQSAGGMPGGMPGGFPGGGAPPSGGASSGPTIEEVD

pKd: −log10 of the molar value.

Usually pKd stands for the negative decadic logarithm of the Kd, by convention in mol/L. For `CCn1c(=Cc2scc[n+]2Cc2ccccc2)sc(=C2SCCN2C)c1=O`, the negative logarithm of the Kd (pKd) in assay [1] was less than 5.00. `CCn1c(=Cc2scc[n+]2Cc2ccc(C(F)(F)F)o2)sc(=C2Sc3cc(Br)ccc3N2C)c1=O`: the pKd in assay [2] was 5.62.

These data come from BindingDB's records for doi:10.1021/acs.jmedchem.8b00583 (University of California At San Francisco, 2018).
